In PMC3068223 (Biochemistry, 2011):

Columns and labels:
Assay type in all cases: biochemical
MOM-bound rat MAO B [1] = biological target: T1, MOM-bound rat MAO B (Rattus norvegicus, UniProt P19643); assay: Rate of inactivation of MOM-bound recombinant rat MAO B; settings: apparent pseudo-first order, 1 mM inhibitor, room temperature
T1 sequence (P19643 1-520): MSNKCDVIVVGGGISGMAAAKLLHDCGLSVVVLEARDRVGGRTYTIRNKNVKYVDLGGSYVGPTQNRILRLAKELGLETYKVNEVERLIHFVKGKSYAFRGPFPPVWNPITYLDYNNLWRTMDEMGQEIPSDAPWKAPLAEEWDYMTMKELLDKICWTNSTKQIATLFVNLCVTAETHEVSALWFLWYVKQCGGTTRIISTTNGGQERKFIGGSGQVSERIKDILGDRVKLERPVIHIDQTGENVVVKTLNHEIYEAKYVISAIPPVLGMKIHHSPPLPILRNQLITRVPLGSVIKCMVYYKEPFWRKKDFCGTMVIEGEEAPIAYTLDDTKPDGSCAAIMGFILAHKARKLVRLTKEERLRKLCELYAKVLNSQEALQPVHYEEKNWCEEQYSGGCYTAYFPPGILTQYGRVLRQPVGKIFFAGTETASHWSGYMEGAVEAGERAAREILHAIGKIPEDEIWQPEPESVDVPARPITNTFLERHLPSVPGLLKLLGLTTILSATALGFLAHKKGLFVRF

rat MAO B = biological target: T2, rat MAO B (Rattus norvegicus, UniProt P19643); assay: Inhibition of recombinant rat MAO B in P. pastoris mitochondria; settings: intact yeast mitochondria
T2 sequence (P19643 1-520): T1 sequence (P19643 1-520)

rat MAO A = biological target: T3, rat MAO A (Rattus norvegicus, UniProt P21396); assay: Inhibition of recombinant rat MAO A in P. pastoris mitochondria; settings: intact yeast mitochondria
T3 sequence (P21396 1-526): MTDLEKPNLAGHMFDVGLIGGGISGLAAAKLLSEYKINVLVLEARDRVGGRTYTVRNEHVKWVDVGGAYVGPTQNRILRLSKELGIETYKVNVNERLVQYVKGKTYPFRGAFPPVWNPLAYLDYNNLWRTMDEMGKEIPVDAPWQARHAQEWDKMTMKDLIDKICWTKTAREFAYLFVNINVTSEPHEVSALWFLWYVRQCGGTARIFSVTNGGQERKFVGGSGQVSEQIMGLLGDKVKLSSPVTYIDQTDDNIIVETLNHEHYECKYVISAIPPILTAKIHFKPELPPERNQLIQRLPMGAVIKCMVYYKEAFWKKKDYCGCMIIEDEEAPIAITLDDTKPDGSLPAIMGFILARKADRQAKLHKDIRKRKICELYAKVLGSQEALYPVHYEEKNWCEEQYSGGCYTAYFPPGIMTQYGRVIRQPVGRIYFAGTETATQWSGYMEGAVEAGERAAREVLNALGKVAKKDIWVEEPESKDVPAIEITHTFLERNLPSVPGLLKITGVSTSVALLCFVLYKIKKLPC

MOM-bound rat MAO A [2] = biological target: T4, MOM-bound rat MAO A (Rattus norvegicus, UniProt P21396); assay: Rate of inactivation of MOM-bound recombinant rat MAO A; settings: apparent pseudo-first order, 1 mM inhibitor, room temperature
T4 sequence (P21396 1-526): T3 sequence (P21396 1-526)
Summary of the method: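 Outer-membrane-bound rat MAO A came from Pichia pastoris KM71 mitochondria, isolated by osmotic shock, sonication and sucrose gradient. Membranes were incubated with 1 mM test compound at room temperature, with an uninhibited control. Remaining activity over time was followed spectrophotometrically at 25°C. Apparent pseudo-first-order rate constants were obtained from exponential fits of activity decay.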

purified rat MAO A = biological target: T5, purified rat MAO A (Rattus norvegicus, UniProt P21396); assay: Rate of inactivation of purified rat MAO A; settings: apparent pseudo-first order, 1 mM inhibitor, room temperature
T5 sequence (P21396 1-526): T3 sequence (P21396 1-526)
Summary of the method: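 Recombinant rat MAO A was purified from Pichia pastoris KM71, with d-amphetamine removed before kinetics. The enzyme was incubated with 1 mM test compound at room temperature, with an uninhibited control. Activity loss over time was measured spectrophotometrically with kynuramine in 50 mM potassium phosphate, pH 7.5, 0.5% reduced Triton X-100, at 25°C. Pseudo-first-order rate constants came from exponential decay fits.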

purified rat MAO B = biological target: T6, purified rat MAO B (Rattus norvegicus, UniProt P19643); assay: Rate of inactivation of purified rat MAO B; settings: apparent pseudo-first order, 1 mM inhibitor, room temperature
T6 sequence (P19643 1-520): T1 sequence (P19643 1-520)

MAO A = biological target: T7, MAO A (Rattus norvegicus, UniProt P21396); assay: Protease treatment of rat liver mitochondria, MAO A activity; settings: protease:protein 1:5 (w/w), room temperature
T7 sequence (P21396 1-526): T3 sequence (P21396 1-526)
Summary of the method: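 Rat liver mitochondria were isolated from a perfused Sprague-Dawley rat liver and purified on 30% Percoll. They were incubated at room temperature with trypsin at a 1:5 (w/w) protease:protein ratio. Samples taken over time were quenched with 1 mM PMSF (final). MAO A activity was measured polarographically as O2 uptake with serotonin in 50 mM potassium phosphate, pH 7.5, at 25°C.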

MOM-bound rat MAO A [3] = biological target: T4, MOM-bound rat MAO A; assay: Protease treatment of yeast recombinant MOM-bound rat MAO A; settings: protease:protein 1:5 (w/w), room temperature
Summary of the method: (§1)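 Rat MAO A or MAO B was expressed in Pichia pastoris KM71. Outer membranes were isolated by osmotic shock, mild sonication and a 30–55% sucrose gradient. Membranes were incubated at room temperature with trypsin or β-chymotrypsin at a 1:5 (w/w) protease:protein ratio. Timed samples were quenched with 1 mM PMSF (final). Residual activity was measured spectrophotometrically as product formation at 25°C.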

MOM-bound rat MAO B [4] = biological target: T1, MOM-bound rat MAO B; assay: Protease treatment of yeast recombinant MOM-bound rat MAO B; settings: protease:protein 1:5 (w/w), room temperature
Summary of the method: as §1

## C#CCN(C)Cc1ccccc1 [Pargyline, pargyline]
MOM-bound rat MAO B [1]
  k (inactivation) MAO B (MOM): too fast to measure
Rat MAO B
  inhibition of rat MAO B in intact mitochondria: functions as an inhibitor with either enzyme
Rat MAO A
  inhibition of rat MAO A in intact mitochondria: functions as an inhibitor with either enzyme
MOM-bound rat MAO A [2]
  k (inactivation) MAO A (MOM): 44.8 ± 6.2 s⁻¹
Purified rat MAO A
  k (inactivation) MAO A (Purified): 9.4 ± 1.1 s⁻¹
Purified rat MAO B
  k (inactivation) MAO B (Purified): too fast to measure

## trypsin
MAO A
  MAO A activity lost: > 90%
MOM-bound rat MAO A [3]
  inactivation of yeast recombinant MOM-bound rat MAO A by protease: sensitive to trypsin
MOM-bound rat MAO B [4]
  inactivation of yeast recombinant MOM-bound rat MAO B by protease: no observable inactivation
